Experimental findings from PubChem BioAssay AID685 (PCMD, 2007) are described below.

A short description of this test: S. cerevisiae growth inhibition, turbidity – wild-type and eIF2Bepsilon R284H mutant, A595, cytotoxicity control for eIF2B function restoration project, primary screen (AID 685).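 Also: 0% = untreated cell controls and 100% = YPD media blanks without cells.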 As to conditions: 16 h, stronger effect = higher value, screened at 25 µM (by protocol). The method, boiled down: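 System: S. cerevisiae wild-type or eIF2Bepsilon-R284H mutant strain; times: 16 h growth with compound, 30 °C; signal: absorbance at 595 nm (turbidity); measure: growth inhibition (%) versus cell controls and blanks; compound: 25 µM single dose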

Where [1] appears, read: S. cerevisiae eIF2Bepsilon-R284H mutant growth.

The campaign covered roughly 30,000 compounds. About 80 (0.3%) were called active.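 The calls were made as follows: active = mutant and wild-type yeast strains alike exhibit over 30% growth inhibition; inconclusive = a strain exceeds 50% while the second remains under 30%; inactive = the rest.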 The list comes from a sample in which actives are over-represented; it also holds similar structures and randomly drawn compounds.

For the compound `CC1=NN(/C(=N\c2nnc(C)s2)Nc2ccccc2)[C@H](c2ccc(C)cc2)S1`, the growth inhibition is, setting by setting: under setting [1], -6.45%; (S. cerevisiae wild-type growth) 20.2% (inactive).
The like results for `COC(=O)c1ccc(S(=O)(=O)c2ccc(C(=O)OC)s2)s1` were, in that order, -35.1% and -57.5% (inactive).
The corresponding values for `O=C(CN1CCOCC1)Nc1ccccc1` are 12.8% and 11.2% (inactive).
For `CC(C)(C)C(=O)Cn1c(NCCO)nc2ccccc21`, the growth inhibition was -6.25% under setting [1] and 21% (inactive) (S. cerevisiae wild-type growth).
The like results for `O=c1c2ccccc2nc(CSc2nnnn2-c2ccccc2)n1-c1ccccc1` were, in that order, -14.8% and -3.81% (inactive).
The like results for `COc1ccc(OCC(=O)N2CCOCC2)cc1` were, in that order, 17.9% and 15.5% (inactive).
The corresponding values for `COC(=O)c1c(C)c(C)nc(N)c1C#N` are -9.52% and -10.8% (inactive).
For `CC(Oc1ccc(Cl)cc1)c1ccnn1S(C)(=O)=O` (stereo not drawn), the growth inhibition under setting [1] came to 10.8% and the growth inhibition (S. cerevisiae wild-type growth) was 28.1% (inactive).
The corresponding values for `Cc1cc2nc(C)n(CCCNC(=O)Nc3ccccc3)c2cc1C` are -4.76% and 26.8% (inactive).
The corresponding values for `CCCCOc1ccc(N(CC(=O)NCC2CCCO2)C(=O)CCC(=O)Nc2cc(C)ccn2)cc1` (stereo not drawn) are -6.45% and -28.3% (inactive).
The corresponding values for `CCOCCCNC(=O)C(NC(=O)CNC(=O)c1ccccc1)c1ccc(C)cc1` (stereo not drawn) are 0% and 1.25% (inactive).
Turning to `N/C(=N\OC(=O)Nc1ccc(Cl)c(Cl)c1)c1ncc(C(F)(F)F)cc1Cl`, the growth inhibition is, setting by setting: under setting [1], 30.3%; (S. cerevisiae wild-type growth) 35.2% (active).
The like results for `CCOc1ccc(NC(=O)C2CCCN(C(=O)Nc3ccccc3)C2)cc1` (stereo not drawn) were, in that order, 8.33% and 16.3% (inactive).
The corresponding values for `O=C(CCC(=O)OCC(F)(F)C(F)F)NCc1ccccc1` are 8.11% and 2.5% (inactive).
The corresponding values for `CCCCN(CC)CCNC(=O)c1[nH]c(C)c(C(C)=O)c1C` are 17.6% and 11.2% (inactive).
In the case of `COc1cccc(N2CC(C(=O)Nc3c(C)cccc3C)CC2=O)c1` (stereo not drawn), the growth inhibition reads like this: under setting [1], -17.4%; (S. cerevisiae wild-type growth) -10.6% (inactive).
The like results for `CN1C(=O)C(CC(N)=O)N(NC(=O)c2ccc(Cl)cc2)C1=S` (stereo not drawn) were, in that order, 9.52% and 33.8% (inactive).
The corresponding values for `COCCCNC(=O)COc1cc(C)c(Cl)c(C)c1` are -13.6% and 8.44% (inactive).
The like results for `CCOCCCNC(=O)c1c[nH]c2cc(C)ccc2c1=O` were, in that order, -17.9% and 16.6% (inactive).
For `CC(OC(=O)CN1C(=O)C2CCCCC2C1=O)C(=O)Nc1ncc(Cl)cc1Cl` (stereo not drawn), the growth inhibition was 15.2% under setting [1] and 19.3% (inactive) (S. cerevisiae wild-type growth).
The like results for `Clc1cccc(N=C2NN=C(c3ccc4c(c3)OCCO4)CS2)c1` were, in that order, 5.13% and -0.77% (inactive).
The corresponding values for `CCOc1ccc(NC(=O)CCS(=O)(=O)c2ccc3c(c2)CCCN3C(=O)CC)cc1` are 13.5% and 10.8% (inactive).
The like results for `CCOc1cc(NC(=O)c2cnccn2)c(OCC)cc1NC(=O)c1ccc(C)cc1` were, in that order, -33.3% and -5.09% (inactive).
As for `Cc1cccn2c(=O)c(/C=C(\C#N)S(=O)(=O)c3ccc(Cl)cc3)c(N3CCC(C(N)=O)CC3)nc12`, the growth inhibition under setting [1] is 0% and the growth inhibition (S. cerevisiae wild-type growth) is 7.31% (inactive).
The like results for `COc1ccc(O)c(C(=O)c2cnc3onc(C(C)C)c3c2)c1` were, in that order, -10.5% and 8.18% (inactive).
The like results for `Cn1c(Cn2nnc3ccccc32)nnc1SCC(=O)c1ccccc1F` were, in that order, 16.2% and 4.07% (inactive).
The like results for `CCOC(=O)N1CCN(C(=O)COc2ccc(Br)cc2)CC1` were, in that order, 0% and 10.3% (inactive).
For `CCCCc1nnc(NC(=O)CSc2nc(C)cc(=O)[nH]2)s1`, the growth inhibition under setting [1] stood at 20% and the growth inhibition (S. cerevisiae wild-type growth) was 14.6% (inactive).
The like results for `COc1ccc(N2CCN(C(=O)CCc3nc(-c4ccc(C)cc4)no3)CC2)cc1` were, in that order, 5% and 10% (inactive).
As for `COC(=O)/C(NC(C)=O)=C(\C)c1ccc(Cl)cc1`, the growth inhibition reads like this: under setting [1], -32.3%; (S. cerevisiae wild-type growth) 8.3% (inactive).
The like results for `CC(C)(C)NC(=O)CN(Cc1cccs1)C(=O)CNS(=O)(=O)c1ccccc1` were, in that order, 14.1% and 11.6% (inactive).
The corresponding values for `COC(=O)c1ccc(/C=N\n2c(C)nnc2C)cc1` are -3.85% and -0.22% (inactive).
The like results for `COc1ccc(N2CCN(Cc3ccc(Br)s3)CC2)cc1` were, in that order, 10% and 16.1% (inactive).
With `CCc1c(O)nc(SCC(=O)Nc2ccccc2)n(C(C)CC)c1=O` (stereo not drawn), the growth inhibition under setting [1] stood at 12.8% and the growth inhibition (S. cerevisiae wild-type growth) is 10% (inactive).
The like results for `COC(=O)CNC(=O)c1ccccc1F` were, in that order, 16.3% and 19.7% (inactive).
The like results for `COC(=O)c1cc(NC(=O)CC2C(=O)NCCN2C(=O)c2ccc(F)cc2)cc(C(=O)OC)c1` (stereo not drawn) were, in that order, 14.3% and 3.33% (inactive).
The like results for `O=C(CSCc1ccccc1)N1CCc2ccccc21` were, in that order, 9.38% and 14.7% (inactive).
Regarding `Cc1cc(-c2ccccc2)nc(N2CCC(C(=O)NC34CC5CC(CC(C5)C3)C4)CC2)n1`, the growth inhibition is, setting by setting: under setting [1], -19.1%; (S. cerevisiae wild-type growth) 2.16% (inactive).
The corresponding values for `COC(=O)Nc1ncc(CN2CCCCC2)s1` are 6.45% and -0.8% (inactive).
The like results for `O=C(c1ccc(CN2CCOCC2)cc1)N1CCN(c2ccccc2F)CC1` were, in that order, 8.33% and 11.9% (inactive).
The like results for `O=C(NCCCCCCNC(=O)NCc1ccco1)NCc1ccco1` were, in that order, 24.3% and 17.8% (inactive).
For the compound `CC1CC2=C(CC1/C=N/NC(N)=S)C(C)(C)CCC2` (stereo not drawn), the growth inhibition is 41.9% under setting [1] and 30% (active) (S. cerevisiae wild-type growth).
`O=C(Nc1ccccc1-c1nnn(CC(=O)N2CCCc3ccccc32)n1)c1cccc(Cl)c1`: the growth inhibition by setting is: under setting [1], 4.35%; (S. cerevisiae wild-type growth) -12.9% (inactive).
The corresponding values for `Cc1ccc(S(=O)(=O)Oc2ccc(/C=N/NC(=O)c3c(Cl)cnn3C)cc2)cc1` are 0% and 11.2% (inactive).
